Screening results: PubChem BioAssay, Broad Institute
T cruzi growth-1: inhibitors of T. cruzi proliferation. AID 624255. 5.9% of 77,000 active. inhibition, % at 8.34 µM. T. cruzi beta-gal in NIH3T3, GalScreen luminescence, 90 h;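 active = mean inhibition above about 93%, with at least 55% of replicates each passing it, limit read from the data, passing the limit was not always enough; inconclusive = only one of those two conditions holds; inactive = neither condition holds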
GASC1 inh: blocks human GASC-1 (KDM4C) demethylase activity | GST-KDM4C 2-372, H3K9me3 peptide, LANCE TR-FRET | inhibition, % at 12.5 µM | 0.15% of 96,000 active;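 active = mean replicate inhibition above about 25%, with at least 55% of replicates also reaching it, limit read from the data, passing the limit was not always enough; inconclusive = only one of those two conditions met; inactive = neither condition met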
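material = GST-tagged GASC-1 (JMJD2C) catalytic fragment, aa 2-372 | amount = enzyme final amount 10 nM | medium = HEPES buffer, pH 7.5, plus ascorbate | also added = H3K9me3 peptide substrate, Fe(II), 2-oxoglutarate | dosing = single dose | times = 30 min demethylation and 1 h detection at room temperature | detection = LANCE TR-FRET | read-out basis = Fall in 671/618 emission ratio as inhibition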
IDH1 R132H inh: inhibitors of human IDH1 R132H; IDH1 R132H reductase, diaphorase/resazurin fluorescence, 60 min; inhibition, % at 10 µM; 0.18% of 70,000 active; in the data active = inhibition above about 34%; inconclusive = no clear call, values can overlap the other calls; inactive = below about 11%;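 note: 0% = DMSO and 100% = no enzyme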
Target sequence (O75874 whole entry R132H): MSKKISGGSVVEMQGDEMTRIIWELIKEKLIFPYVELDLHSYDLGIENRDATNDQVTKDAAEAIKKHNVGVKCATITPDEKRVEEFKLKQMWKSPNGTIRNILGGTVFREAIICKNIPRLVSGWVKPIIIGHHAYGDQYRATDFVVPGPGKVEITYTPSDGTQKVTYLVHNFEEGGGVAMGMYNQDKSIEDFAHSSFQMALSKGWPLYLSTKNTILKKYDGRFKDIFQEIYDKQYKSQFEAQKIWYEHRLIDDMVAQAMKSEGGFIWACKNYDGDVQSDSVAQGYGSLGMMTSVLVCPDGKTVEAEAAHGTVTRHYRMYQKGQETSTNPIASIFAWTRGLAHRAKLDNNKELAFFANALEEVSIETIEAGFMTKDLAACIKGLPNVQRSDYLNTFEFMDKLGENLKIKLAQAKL
Pf Dd2 growth: inhibitors of Plasmodium falciparum Dd2 growth; P. falciparum Dd2 growth, SYBR Green, 72 h; stronger effect = lower value; activity change, % at 10 µM; 2.3% of 94,000 active; AID 1159554; in the data active = activity change below about -80%; inconclusive = no clear call, values can overlap the other calls
T cruzi growth-2: inhibitors of T. cruzi proliferation | shares compounds with T cruzi growth-1 | T. cruzi beta-gal in NIH3T3, GalScreen luminescence, 90 h | AID 651739 | 72% of 5,600 active | inhibition, % at 8.35 µM;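 active = mean replicate inhibition above about 95% and at least 55% of replicates individually reaching it, limit read from the data; inconclusive = only one of the two criteria is met; inactive = neither criterion is met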
T cruzi growth-3: inhibitors of T. cruzi proliferation; shares compounds with T cruzi growth-1; T. cruzi beta-gal in NIH3T3, GalScreen luminescence, 90 h; inhibition, % at 2.09 µM; 21% of 5,600 active; AID 651740;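 active = mean inhibition above about 95%, with at least 55% of replicates also reaching it, limit read from the data; inconclusive = meets just one of the two conditions; inactive = meets neither condition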;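 note: plate controls were neutral control median for no effect and positive control median for full effect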
3T3 cytotox: NIH/3T3 (mouse) viability loss; shares compounds with T cruzi growth-1; NIH/3T3 viability, CellTiter-Glo ATP luminescence, 90 h; cytotoxicity (signal decrease), % at 8.35 µM; 14% of 5,600 active; AID 651742;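 active = mean signal decrease across replicates above about 35% based on untreated-well scatter, with enough replicates individually passing, limit read from the data; inconclusive = no rule stated though some were filed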;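 note: 0% = median of neutral control wells and 100% = median of positive control wells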
3T3 cytotox 2: NIH/3T3 (mouse) viability loss. NIH/3T3 viability, CellTiter-Glo ATP luminescence, 90 h. inhibition, % at 24.9 µM. shares compounds with T cruzi growth-1. 56% of 5,600 active;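 active = mean loss of cell viability signal at or above a set limit, and enough replicates individually reaching it; inconclusive = meets only the mean limit or only the replicate share; inactive = meets neither condition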;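 note: 0% = median of neutral control wells and 100% = median of positive control wells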
* = called active by the depositor. Compounds with a hit are over-represented: about 5.9% of the library has one in this group of screens.

Screening CCC(=O)N(C)C[C@H]1Oc2cc(C#CCC3CCCC3)ccc2S(=O)(=O)N([C@H](C)CO)C[C@H]1C returned T cruzi growth-1 115.6*, GASC1 inh -0.2, IDH1 R132H inh -0.3, Pf Dd2 growth -59.3, T cruzi growth-2 97.5*, T cruzi growth-3 55.0, 3T3 cytotox 44.1* and 3T3 cytotox 2 103.1*.
C[C@H]1CN([C@@H](C)CO)C(=O)c2cccc(NC(=O)CCCCCC(=O)Nc3ccccc3N)c2O[C@@H]1CN(C)Cc1ccc2c(c1)OCO2 was read as T cruzi growth-1 126.6*, GASC1 inh 11.8, Pf Dd2 growth -92.4*, T cruzi growth-2 107.1*, T cruzi growth-3 108.2*, 3T3 cytotox -0.9 and 3T3 cytotox 2 24.9*.
`C[C@@H]1CN([C@@H](C)CO)C(=O)Cc2cc(NC(=O)Nc3ccccc3)ccc2O[C@@H]1CN(C)Cc1ccc2c(c1)OCO2` gave T cruzi growth-1 82.8, GASC1 inh 4.1, IDH1 R132H inh 0.3 and Pf Dd2 growth -16.1.
`COc1ccc(NC(=O)Nc2cccc3c2O[C@H](CN(C)C(=O)Nc2ccc4c(c2)OCO4)[C@@H](C)CN([C@@H](C)CO)C3=O)cc1` gave T cruzi growth-1 32.3, GASC1 inh 3.8 and Pf Dd2 growth -11.1.
Screening C[C@@H]1CCCCO[C@@H](CN(C)C(=O)Nc2ccc(F)cc2)[C@H](C)CN([C@@H](C)CO)C(=O)c2cc(NC(=O)c3ccccc3)ccc2O1 returned T cruzi growth-1 56.6, GASC1 inh -0.6 and Pf Dd2 growth -40.0.
For CC(C)NC(=O)N[C@H]1C=C[C@@H](CC(=O)O)O[C@@H]1CO the results were T cruzi growth-1 -5.5, GASC1 inh 0.3, IDH1 R132H inh 0.3 and Pf Dd2 growth 20.7.
For C[C@H](CO)N1C[C@H](C)[C@@H](CN(C)C(=O)Nc2ccc(C(F)(F)F)cc2)OCCCC[C@H](C)Oc2ccc(NC(=O)c3ccccc3)cc2C1=O the results were T cruzi growth-1 101.1*, GASC1 inh -0.5, Pf Dd2 growth -50.8, T cruzi growth-2 109.9*, T cruzi growth-3 113.3*, 3T3 cytotox 36.3* and 3T3 cytotox 2 52.4*.
CCS(=O)(=O)N1CCCCN2[C@H](C1)[C@H](c1ccc(C#Cc3ccccn3)cc1)[C@@H]2CO was read as T cruzi growth-1 95.8*, GASC1 inh 0.1, Pf Dd2 growth -18.9, T cruzi growth-2 93.6, T cruzi growth-3 54.1, 3T3 cytotox -2.3 and 3T3 cytotox 2 0.9.
C/C=C/c1ccc2c(c1)O[C@@H](CN(C)C(=O)Nc1cccc(F)c1)[C@H](C)CN([C@@H](C)CO)S2(=O)=O was read as T cruzi growth-1 96.6*, GASC1 inh 2.2, IDH1 R132H inh 0.4, Pf Dd2 growth 0.8, T cruzi growth-2 83.6, T cruzi growth-3 34.8, 3T3 cytotox 19.4 and 3T3 cytotox 2 62.9*.
`C[C@@H]1CN([C@H](C)CO)S(=O)(=O)c2ccc(-c3ccncc3)cc2O[C@H]1CN(C)Cc1cncnc1` gave T cruzi growth-1 106.6*, GASC1 inh -2.1, IDH1 R132H inh 0.3, Pf Dd2 growth 8.5, T cruzi growth-2 97.4*, T cruzi growth-3 93.2, 3T3 cytotox 14.5 and 3T3 cytotox 2 53.3*.
N#C[C@@H]1[C@H](c2ccc(C#CC3CCCC3)cc2)[C@@H](CO)N1C(=O)Nc1ccc(F)cc1 was read as T cruzi growth-1 97.6*, GASC1 inh -1.6, Pf Dd2 growth -9.3, T cruzi growth-2 99.0*, T cruzi growth-3 94.6, 3T3 cytotox 2.2 and 3T3 cytotox 2 106.6*.
`CCn1c(CSc2nc3ccccc3[nH]2)n[nH]c1=S` gave IDH1 R132H inh 1.6.
For C[C@@H]1CN([C@H](C)CO)C(=O)c2cc(/C=C/c3ccccc3)cnc2O[C@@H]1CN(C)S(=O)(=O)c1ccc(F)cc1 the results were T cruzi growth-1 80.0*, GASC1 inh -1.2, IDH1 R132H inh -0.2, Pf Dd2 growth -34.5, T cruzi growth-2 104.6*, T cruzi growth-3 40.7, 3T3 cytotox 17.2 and 3T3 cytotox 2 50.7*.
For CN1CCC(N(C)Cc2ccc(-c3ccccc3[N+](=O)[O-])o2)CC1 the results were IDH1 R132H inh 0.2.
Screening CC(C)c1cn(CC[C@H]2CC[C@H](NS(=O)(=O)c3ccc(Cl)cc3)[C@@H](CO)O2)nn1 returned T cruzi growth-1 1.8, GASC1 inh -0.8, IDH1 R132H inh 0.1 and Pf Dd2 growth -4.0.
Screening O=C(NCC[C@H]1CC[C@H](NC(=O)C2CCOCC2)[C@@H](CO)O1)c1cc(Cl)cc(Cl)c1 returned T cruzi growth-1 -27.5, GASC1 inh 1.5, IDH1 R132H inh -0.5 and Pf Dd2 growth 24.9.
Screening C[C@H]1CCCCO[C@H](CN(C)C(=O)NC2CCCCC2)[C@@H](C)CN([C@@H](C)CO)C(=O)c2cc(NS(=O)(=O)c3ccccc3)ccc2O1 returned T cruzi growth-1 103.2*, GASC1 inh -1.7, Pf Dd2 growth -66.7, T cruzi growth-2 66.9, T cruzi growth-3 15.6, 3T3 cytotox -32.0 and 3T3 cytotox 2 -5.8.
Screening Cc1ccc(S(=O)(=O)N[C@H]2CC[C@@H](CCNC(=O)Cc3ccccn3)O[C@@H]2CO)cc1 returned T cruzi growth-1 1.6, GASC1 inh 1.6, IDH1 R132H inh -0.1 and Pf Dd2 growth 0.6.
`O=C(C1CCCC1)N1CCCCN2[C@H](CO)[C@H](c3ccc(-c4cccc(F)c4)cc3)[C@H]2C1` gave T cruzi growth-1 117.7*, Pf Dd2 growth -30.2, T cruzi growth-2 108.1*, T cruzi growth-3 75.2, 3T3 cytotox 7.7 and 3T3 cytotox 2 102.4*.
For C[C@@H]1CN([C@H](C)CO)C(=O)c2cc(NC(=O)Nc3ccc(C(F)(F)F)cc3)ccc2O[C@@H]1CN(C)S(=O)(=O)c1cccs1 the results were T cruzi growth-1 inconclusive, GASC1 inh -2.1, IDH1 R132H inh 0.3, Pf Dd2 growth 11.9, T cruzi growth-2 107.8*, T cruzi growth-3 19.2, 3T3 cytotox 23.1 and 3T3 cytotox 2 40.1*.
CC(=O)N(C)C[C@H]1Oc2cc(C#Cc3ccccn3)ccc2S(=O)(=O)N([C@H](C)CO)C[C@@H]1C was read as T cruzi growth-1 -4.8, GASC1 inh 7.6, IDH1 R132H inh -0.5 and Pf Dd2 growth 24.2.
For OC[C@H]1[C@H](c2ccc(C#Cc3ccccc3)cc2)[C@H]2CN(Cc3cncnc3)CCCCN21 the results were T cruzi growth-1 104.2*, GASC1 inh -0.2, Pf Dd2 growth -10.8, T cruzi growth-2 107.5*, T cruzi growth-3 70.7, 3T3 cytotox 31.9 and 3T3 cytotox 2 103.3*.
